SENP7 block: inhibitors of human SENP7 protease; 330,000 compounds, 1.5% hits; AID 434973; inhibition, % at 5 µM; Q9BQF6; recombinant SENP7, Z-RLRGG-aminoluciferin luminescence, 40 min;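 active = inhibition above about 50% at the single test dose, limit read from the data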
Target sequence (Q9BQF6 706-1050 limits assumed): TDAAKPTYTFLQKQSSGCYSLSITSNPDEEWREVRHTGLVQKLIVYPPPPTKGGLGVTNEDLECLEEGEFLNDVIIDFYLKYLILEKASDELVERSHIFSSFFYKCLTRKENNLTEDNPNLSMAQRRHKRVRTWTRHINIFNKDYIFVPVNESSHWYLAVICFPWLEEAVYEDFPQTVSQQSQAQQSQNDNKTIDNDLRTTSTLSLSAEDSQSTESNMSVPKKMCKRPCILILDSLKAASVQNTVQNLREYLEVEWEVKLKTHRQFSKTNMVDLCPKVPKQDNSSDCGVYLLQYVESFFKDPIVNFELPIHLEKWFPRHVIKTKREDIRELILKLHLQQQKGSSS
SENP1 FRET inh: inhibitors of human SENP1 SUMO protease catalytic domain; 360,000 compounds, 0.21% hits; AID 624204; recombinant SENP1 catalytic domain, CyPet-SUMO1-YPet FRET cleavage; inhibition, % at 10 µM; Q9P0U3;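 active = inhibition at least 30% at 10 µM, raw YFP signal under a set limit, fluorescence ratio 0.5 to 1.5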
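Material – human SENP1 catalytic domain · Input – SENP1 enzyme, 20 pM final · Compound dosing – single concentration of 10 µM compound, 0.5% DMSO final · Timing – enzyme reaction for 50 min at room temperature, dark · Measured by – FRET fluorescence in CFP and YFP emission channels · Control set – no-enzyme wells low, DMSO-plus-enzyme wells high control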
SENP6 block: SENP6 protease inhibition; Q9GZR1; Recombinant SENP6 catalytic domain, aminoluciferin luminescence; inhibition, % at 10 µM; 330,000 compounds, 1.8% hits; AID 2599;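 active = inhibition above about 50% at the single tested dose, limit read from the data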
SENP8 block-1: SENP8 protease inhibition; Q96LD8; purified SENP8, Z-RLRGG-aminoluciferin cleavage, luminescence; inhibition, % at 10 µM; 330,000 compounds, 1.2% hits; AID 2540; in the data active = inhibition above about 50%
Target sequence (Q96LD8 whole entry, looked up): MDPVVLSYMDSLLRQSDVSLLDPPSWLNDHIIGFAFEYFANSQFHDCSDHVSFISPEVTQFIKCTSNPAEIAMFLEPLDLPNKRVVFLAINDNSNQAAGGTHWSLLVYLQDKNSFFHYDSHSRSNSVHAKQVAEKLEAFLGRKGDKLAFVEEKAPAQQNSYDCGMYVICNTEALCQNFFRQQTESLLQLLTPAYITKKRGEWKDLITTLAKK
SENP8 block-2: blocks human SENP8 cleavage of Nedd8 substrate; recombinant SENP8, Nedd8 substrate fluorescence; AID 602440; inhibition, % at 20 µM; Q96LD8; 360,000 compounds, 0.64% hits; in the data active = inhibition mostly above about 40%, no sharp cut-off; inactive = mostly below about 27%
SENP8 confirm: confirmation of human SENP8 protease inhibitors. 6,200 compounds, 40% hits. inhibition, % at 12.5 µM. Recombinant SENP8, Z-RLRGG-aminoluciferin luminescence, 60 min. shares compounds with SENP7 block;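 active = mean inhibition across replicates above about 50%, limit read from the data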
SENP6 conf: human SENP6 inhibition, confirmed; 6,200 compounds, 58% hits; AID 488915; inhibition, % at 12.5 µM; recombinant SENP6, Z-RLRGG-aminoluciferin luminescence; shares compounds with SENP7 block
SENP7 conf: human SENP7 inhibition, confirmed; shares compounds with SENP7 block; inhibition, % at 12.5 µM; recombinant SENP7, Z-RLRGG-aminoluciferin luminescence, 40 min; AID 488917; 6,200 compounds, 69% hits
Casp3 select: selectivity test for SENP inhibitors: human caspase-3 inhibition. inhibition, % at 12.5 µM. 6,200 compounds, 60% hits. purified caspase-3, Z-DEVD-aminoluciferin luminescence, 60 min. shares compounds with SENP7 block. AID 488918;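 active = mean inhibition above about 50%, limit read from the data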
SENP luc ctr: counter-screen for SENP inhibitors: luminescence interference. Pre-incubated SENP8/Z-RLRGG-aminoluciferin, luciferase luminescence interference. inhibition, % at 12.5 µM. shares compounds with SENP7 block. 6,200 compounds, 39% hits;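 active = mean inhibition above about 50% when retested at one dose, limit read from the data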
A number is an active result; – = inactive; · = no result shown. Shown are actives, neighbours in structure and some others; about 2.5% of the full set was active somewhere.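 Rule for the calls, unless noted: active = mean inhibition above about 50% in the one-dose retest (limit read from the data); inactive = the rest.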

SMILES	SENP7 block	SENP1 FRET inh	SENP6 block	SENP8 block-1	SENP8 block-2	SENP8 confirm	SENP6 conf	SENP7 conf	Casp3 select	SENP luc ctr
O=C(Nc1nc2ccccc2[nH]1)c1ccccc1OC(F)F	91	–	91	84	–	87	88	100	95	90
O=C1CCN2C=Nc3cccc4ccc1c2c34	–	–	69	59	–	–	–	–	–	–
CN(C)C(=O)NC(O)C(Cl)Cl (centres undefined)	–	·	–	–	·	·	·	·	·	·
COc1ccc(NC(=O)C2CCCN(S(=O)(=O)c3cccnc3)C2)c(OC)c1 (centres undefined)	–	–	–	–	–	·	·	·	·	·
Cc1ccsc1C(=O)NNC(=O)c1ccccc1F	58	–	–	–	–	–	–	76	83	56
Cc1ccc(F)cc1N=Cc1c(O)c2ccccc2oc1=O	–	–	–	–	–	·	·	·	·	·
Cc1ccc(-c2nn(C)c(=O)c3ccccc23)cc1CNC(=O)NC1CCCCC1	–	–	–	–	–	·	·	·	·	·
Cn1c(=O)[nH]c2nnc(-c3ccc(Cl)c(Cl)c3)nc2c1=O	97	–	96	97	–	56	80	53	91	–
COc1cccc2c1nc(C)c1cc(C)oc12	–	–	–	–	–	·	·	·	·	·
CCOc1ccc(NC2=C(Cl)C(=O)N(C3CCCCC3)C2=O)cc1	–	–	–	–	–	·	·	·	·	·
C/C(CC(=O)Nc1ccc(F)cc1)=N\NC(=O)c1ccccn1	–	–	–	–	–	·	·	·	·	·
CCOc1cc(/C=N/NC(=O)C(N)=O)cc(Br)c1O	–	–	–	–	–	·	·	·	·	·
NC(=O)c1cc([N+](=O)[O-])ccc1NCc1cccc2ccccc12	–	–	–	–	–	·	·	·	·	·
Cc1ccc(/C=C/c2nnc(-c3ccc(C)cc3)o2)cc1	–	–	–	–	–	·	·	·	·	·
OC[C@@H]1CN(Cc2ccc(-c3ccccc3)cc2)C[C@H](n2cnc3c(N4CCOCC4)ncnc32)O1	·	–	·	·	–	·	·	·	·	·
COc1ccc(NC(=O)CCCOc2ccc(Cl)c(C)c2)cc1S(=O)(=O)N1CCOCC1	–	–	–	–	–	·	·	·	·	·
O=C(COc1ccccc1)Nc1cccc2nsnc12	–	–	–	–	–	·	·	·	·	·
COc1ccccc1OCCNC(=O)c1cccc(S(=O)(=O)NCc2ccccc2)c1	–	–	–	–	–	·	·	·	·	·
CC(=O)Nc1ccc(N2CC(C)(C)C2=O)cc1	–	–	–	–	–	·	·	·	·	·
CC1(C(=O)NS(=O)(=O)c2cccs2)CCN1C(=O)CC1CC1 (centres undefined)	·	–	·	·	–	·	·	·	·	·
CCOC(=O)/C=C/c1ccc2oc3ccccc3c(=O)c2c1	92.0	–	94.1	83.1	–	–	–	60.0	–	–
O=C(N/N=C/c1ccc(Sc2ccccn2)o1)c1cc2ccccc2cc1O	64	–	94	93	–	90	97	101	92	76
Cc1ccc(NC(=O)c2cc3ccccc3oc2=N)cc1	90.3	–	57.9	–	–	–	–	–	–	–
c1ccc(Nc2nnc(-c3cccc4ccccc34)o2)cc1	65.1	–	–	–	–	–	–	52.7	–	–
O=c1c2ccccc2nnn1CSc1ccccc1F	67.6	–	–	61.3	–	77.6	77.2	93.6	83.5	79.2
SMILES	SENP7 block	SENP1 FRET inh	SENP6 block	SENP8 block-1	SENP8 block-2	SENP8 confirm	SENP6 conf	SENP7 conf	Casp3 select	SENP luc ctr
COc1ccc(/C=C2/SC(=O)NC2=O)cc1	62	–	86	71	–	81	76	89	74	84
Cc1ccc(NC(=O)c2cccs2)cc1	53	–	–	–	–	–	–	75	65	52
O=C(COc1ccccc1)Nc1cc(NC(=O)COc2ccccc2)cc(C(=O)O)c1	–	–	–	–	–	·	·	·	·	·
CC(=O)Oc1c(C)c(=O)n(C)c2ccccc12	–	–	–	–	–	·	·	·	·	·
COc1cccc(N=Cc2c(O)c3ccccc3oc2=O)c1	–	–	62	–	–	–	–	76	–	–
Cc1ccc(/C=C/c2nnc(-c3cccs3)o2)cc1	–	–	91.1	85.6	–	–	–	67.1	–	–
c1ccc2nc(-c3ccc(N4CCOCC4)cc3)ccc2c1	97	–	93	81	–	66	80	93	76	–
O=C(/C=C/Nc1ccc(F)c(Cl)c1)c1ccccc1	65	–	71	–	–	–	–	87	58	–
COCc1nnc(NC(=O)COc2ccc3c(c2)OCO3)s1	–	–	–	–	–	·	·	·	·	·
CCC(c1nnnn1-c1c(C)cccc1C)N1CCN(c2ccccn2)CC1 (centres undefined)	·	–	·	·	–	·	·	·	·	·
C=CCn1c(NC(=O)c2ccc(Br)o2)c(S(=O)(=O)c2ccccc2)c2nc3ccccc3nc21	–	–	72.7	–	–	–	–	–	–	–
Fc1ccc(/C=C/c2nnc(-c3cccs3)o2)cc1	66.6	–	61.2	–	–	–	–	–	–	–
Cc1nc2nc(-c3cccs3)[nH]c2cc1Br	89.9	–	91.0	90.1	–	92.1	92.0	98.9	92.7	–
O=C(Nc1ccccn1)c1sc2cccc(F)c2c1Cl	89.9	–	–	–	–	–	–	–	–	–
Cc1cc(C(=O)COC(=O)c2ccccc2O)c(C)n1Cc1cccs1	95	–	92	93	–	93	98	101	93	51
C=CCc1ccc(OCCCCOc2ccc(C(=O)O)cc2)c(OC)c1	–	–	–	–	–	·	·	·	·	·
Cc1cn(CC(=O)N2CCN(c3ccccn3)CC2)c(=O)[nH]c1=O	·	–	·	·	–	·	·	·	·	·
Cc1ccc(-c2nnc(-c3cccc4ccccc34)o2)cc1	·	–	·	·	–	·	·	·	·	·
O=C1C=C(Nc2ccccc2C(=O)O)c2ccccc2C1=O	–	–	86	86	–	–	93	82	–	–
O=C(O)c1ccc(C(=O)C(=O)c2ccccc2)cc1	–	–	66.4	–	–	–	–	79.9	84.7	67.2
O=C1c2ccccc2C(=O)N1/N=C/c1ccc(O)c(O)c1	–	–	66	51	–	–	–	82	70	64
CC1=CN2C(=N)/C(=C/c3ccc([N+](=O)[O-])o3)C(=O)N=C2S1	·	–	·	·	–	·	·	·	·	·
CC(=O)c1sc(N/N=C\c2ccccc2O)nc1C	–	–	68.3	56.4	–	–	–	81.8	–	–

Screens as filed in PubChem BioAssay.
